Most compounds without a hit are left out; they make up all but 4.9% or so of the library.
CHT block: human CHT choline transport inhibition | CHT-expressing cells, membrane potential dye, choline response; active compounds read low | actives 0.86% (n = 310,000) | B-score at 10 µM | Q9GZV3;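 active = B-score over 3 SD under the library average, and starting fluorescence ratio not unusually high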;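 also: choline stimulus applied at its EC90 after an EC20 pre-addition; B-score computed on integrated fluorescence ratio after choline addition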
Target sequence (Q9GZV3 whole entry, looked up): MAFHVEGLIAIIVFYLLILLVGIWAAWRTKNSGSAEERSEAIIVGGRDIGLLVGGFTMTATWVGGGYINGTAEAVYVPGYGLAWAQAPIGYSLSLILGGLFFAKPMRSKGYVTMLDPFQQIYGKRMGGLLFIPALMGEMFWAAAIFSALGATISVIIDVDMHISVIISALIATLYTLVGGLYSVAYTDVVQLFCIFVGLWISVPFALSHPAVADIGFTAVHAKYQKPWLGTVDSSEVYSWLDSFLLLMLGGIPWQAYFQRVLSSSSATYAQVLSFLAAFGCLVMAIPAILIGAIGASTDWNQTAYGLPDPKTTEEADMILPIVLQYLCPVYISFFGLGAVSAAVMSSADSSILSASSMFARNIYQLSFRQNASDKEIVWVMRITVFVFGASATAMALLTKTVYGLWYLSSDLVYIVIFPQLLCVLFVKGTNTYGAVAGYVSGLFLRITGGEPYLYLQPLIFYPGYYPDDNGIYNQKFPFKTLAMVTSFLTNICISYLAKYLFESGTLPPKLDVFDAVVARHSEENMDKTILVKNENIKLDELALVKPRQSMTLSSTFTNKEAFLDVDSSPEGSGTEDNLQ
HSF-1 act: increases HSF-1 driven luciferase reporter signal; AID 504408; NIH3T3-HGL HSF-1 luciferase reporter, MG132, 8 h; 100% = twice DMSO control signal; activation, % at 9 µM; actives 1.7% (n = 300,000);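 active = mean replicate activation of at least 50% with a set share of replicates each reaching 50%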;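 also: 0% = median of the neutral control wells and 100% = twice that signal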
CHT allo act: allosteric activators of human choline transporter CHT; Q9GZV3; CHT-expressing cells, membrane potential dye, choline EC20; active compounds read high; LV-AA mutant CHT in HEK293 cells; B-score at 10 µM; actives 0.49% (n = 310,000);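 active = initial fluorescence not abnormally high and integrated response B-score, plate-corrected, over 3 SD above library mean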
HSF1 inhib: HSF1 inhibition. NIH3T3-HGL HSE-luciferase, MG132-induced, luminescence 8 h; active compounds read low. activity change, negative = inhibition, % at 7.5 µM (by protocol). actives 0.77% (n = 300,000). AID 2098;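 active = more than half of replicate wells show activity change below -50%, luminescence cut by over half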;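 also: luciferase reports HSF-1 transcriptional activity via heat shock element; 0% = median of DMSO wells and -100% = zero luminescence signal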
Lipid droplet: hepatic lipid droplet formation modulation. AML12 mouse hepatocytes, oleate lipid droplets, BODIPY imaging. inhibition, % at 6.5 µM. actives 0.4% (n = 240,000). AID 1656;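 active = lipid droplet intensity inhibited by at least 50%, with more than 500 cells counted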
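Material – mouse AML12 hepatocyte cell line, fixed after treatment · Compound dosing – one dose, 6.5 µM compound · Times – compound with oleate, overnight · Measured by – Image-based BODIPY and DAPI two-channel analysis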
PHOSPHO1 block: inhibitors of human PHOSPHO1 phosphatase. Q8TCT1. recombinant PHOSPHO1, absorbance phosphatase assay. inhibition, % at 13.3 µM. actives 1.1% (n = 290,000). AID 1565; in the data active = inhibition above about 60%
CHT block conf: human CHT inhibition, confirmatory screen; actives 70% (n = 2,400); AID 493221; CHT-expressing cells, choline membrane potential dye; LV-to-AA substituted CHT, HEK293 cells; CHT activity remaining % of control (active compounds read low), % at 10 µM; shares compounds with CHT block;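 active = choline transporter activity left, mean of duplicates at 10 µM, below buffer-only control mean minus 3 SD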;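 also: depolarization triggered by choline at its EC90 following an EC20 pre-addition; 0% = hemicholinium-3 full block and 100% = buffer-only control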
HEK293 CHT ctr: CHT inhibitor counter-screen hit in parental HEK293 cells; shares compounds with CHT block; membrane potential dye, choline response; active = decrease or increase beyond buffer ±3SD; membrane potential ratio readout (active if shifted either direction beyond buffer ±3SD; no single direction) at 10 µM; actives 4% (n = 2,400); AID 493222;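 also: parental cells lack the transporter so any hit is non-specific; ratio is peak minus trough fluorescence over baseline after EC90 choline challenge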
* hit, by the source's call; i = inactive; u = inconclusive; x = no result shown.

SMILES	CHT block	HSF-1 act	CHT allo act	HSF1 inhib	Lipid droplet	PHOSPHO1 block	CHT block conf	HEK293 CHT ctr
CCOCCn1c(CN2CCN(c3ccc(F)cc3)CC2)nc2c1c(=O)n(C)c(=O)n2C	-17*	-1	i	3	x	19	10%*	i
COC(=O)c1sc(C(C)(C)C)cc1CS(=O)(=O)c1ccccn1	i	0	i	7	-1	22	x	x
CCOc1cc(S(=O)(=O)n2cnc(C)c2)ccc1Cl	i	-4	i	-5	-1	15	x	x
O=C(O)CSc1cc(C(=O)c2cc(F)ccc2O)cn2c(=O)c3c(-c4ccccc4)csc3nc12	-7*	-5	i	0	14	38	26%*	i
CCCc1cc2c(=O)c(-c3cscn3)c(C(=O)OCC)oc2cc1O	-5.8*	2	i	8	6	16	28%*	i
O=C(Nc1ccc(F)c(Cl)c1)c1cccnc1	-6.1*	11	i	9	x	8	i	i
Cc1ccc2c(c1)nnn2C1CCN(S(=O)(=O)c2ccc(C(=O)N(C)C3CCCCC3)cc2)CC1	i	-2	i	-4	x	20	x	x
C=CCOC(=O)C1C(=O)CC(C)(O)C(C(=O)OCC=C)C1c1ccc(OC)cc1 (configuration not stated)	i	-4	i	-4	-8	-13	x	x
CCOC(=O)c1cc(NC(=O)c2cccnc2)ccc1N1CCOCC1	i	2	i	-3	-7	28	x	x
COC(=O)c1ccc(CS(=O)(=O)c2ccc(C)cc2)cc1	i	-2	i	-3	-2	6	x	x
OCCOc1cccc(CN2CCC(CO)(CCOc3ccccc3)CC2)c1	-10*	10	i	-5	-5	45	i	i
COc1cc(NC(=O)CSc2nc3c(C)ccc(C)c3cc2C)c(C(=O)O)cc1OC	i	4	i	7	0	-5	x	x
CCSc1nnc(NC(=O)C(C)(C(F)(F)F)C(F)(F)F)s1	-8.8*	-6	i	-7	2	-37	70%*	i
CC(C)c1ccc(C(O)c2nc3ccccc3n2C)cc1 (configuration not stated)	i	15	i	5	-4	35	x	x
CC(=O)N1c2ccc(S(=O)(=O)N3CCC(C(=O)N4CCN(c5ccccc5F)CC4)CC3)cc2CC1C (configuration not stated)	i	11	i	-4	0	26	x	x
COc1cc(/C=C2\S/C(=N/S(=O)(=O)c3ccccc3)NC2=O)c([N+](=O)[O-])cc1OC	-8.2*	-2	i	2	12	-7	53%*	i
Cc1nc2ccccc2n1CSc1ccccc1	i	3	i	-1	-7	-9	i	i
CCOC(=O)c1oc2nc(CC(C)C)c3c(c2c1N)CCCC3	-11*	-1	i	3	2	10	13%*	i
CN(C)c1nnc(-c2ccc(Cl)cc2)o1	i	-3	i	2	6	36	x	x
COC(=O)c1ccc(C(=O)Nc2ccc3c(c2)C(=O)NC3=O)cc1	i	-2	i	2	11	x	x	x
O=C(Oc1cccccc1=O)c1ccccc1	-6.9*	14	i	15	18	12	i	i
O=C(CSc1nnc(-c2cccnc2)n1Cc1ccccc1)NCc1ccco1	i	0	i	4	x	29	x	x
Cc1cc(-n2ccnc2)n2c(nc3ccccc32)c1C#N	i	12	i	3	-8	11	x	x
N/C(=N\OC(=O)/C=C/c1ccccc1)c1cccnc1	i	u	i	15	-2	39	x	x
Cc1ccc(C(C)NC(=S)NCc2ccc(F)cc2)cc1C (configuration not stated)	-5.1*	13	i	12	-10	21	71%*	i
SMILES	CHT block	HSF-1 act	CHT allo act	HSF1 inhib	Lipid droplet	PHOSPHO1 block	CHT block conf	HEK293 CHT ctr
COc1ccccc1C(c1c(O)nc(SC)[nH]c1=O)c1c(O)nc(SC)[nH]c1=O	i	-10	i	11	x	x	i	i
Nc1c(C(=O)NCCN2CCOCC2)c2nc3ccccc3nc2n1CCc1ccccc1F	-7.8*	49	i	33	12	-44	30%*	i
Cc1ccc(-c2csc(NC(=O)c3ccccc3F)c2C(=O)O)cc1	-5.1*	36	i	1	23	37	45%*	i
O=C(NCc1ccccc1)c1ccc(-c2ccc(F)cc2)o1	i	3	i	14	-4	-15	x	x
CC(=O)c1ccc(Nc2nc(NCCO)nc(OC(C(F)(F)F)C(F)(F)F)n2)cc1	-5.1*	-10	i	3	2	7	66%*	i
Cc1ccc(NS(=O)(=O)c2ccc(NC(=O)CSc3ccc(Cl)cc3)cc2)c(C)c1	i	19	i	21	x	8	x	x
COc1ccc(C(=O)NCCC2=CCCCC2)cc1OC1CCN(C(C)C)CC1	-11*	11	i	14	-21	34	5.1%*	i
Cc1noc(NS(=O)(=O)c2ccc(NC(=O)COc3ccc(Cl)cc3Cl)cc2)c1C	-6.4*	0	i	1	0	-31	39%*	i
CC(C)(C)NCC(O)c1cc(O)cc(O)c1 (configuration not stated)	-5.9*	-3	i	6	-9	1	45%*	i
COc1ccc(-c2nnc(CSc3nc4ccccc4c(=O)n3CC3CCCO3)o2)cc1OC (configuration not stated)	-7.4*	-8	i	3	-3	15	49%*	i
COc1ccccc1OCC(=O)Nc1ccc(CSc2ccccc2)cc1C	i	-1	i	7	18	21	x	x
Cc1nc(C(=O)Nc2ccc(F)cc2)nn1-c1ccc([N+](=O)[O-])cc1	i	0	i	0	-3	-46	x	x
